Experimental findings from ChEMBL document CHEMBL2401640, “In search of flavivirus inhibitors: evaluation of different tritylated nucleoside analogues” (Eur J Med Chem, 2013) are described below.

Molecules are shown by their SMILES.

Data set [1] is described as follows: Selectivity index, ratio of CC50 for mosquito C6/36 cells to EC50 for DENV serotype 2 NGC.
A short description of data set [2]: Cytotoxicity against mosquito C6/36 cells after 1 week. The following applies: aedes albopictus. Type of data set: cell-based.
Data set [3] is described as follows: Cytotoxicity against african green monkey Vero cells after 1 week. Type of data set: cell-based. The following applies: chlorocebus sabaeus. The gist of the method: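 Vero-B cells in MEM with 2% FCS, seeded at 7 x 10³ (DENV assay) or 2 x 10⁴ (YFV assay) cells/well and left to adhere overnight. Serial compound dilutions were added without virus and incubated one week. Cells were ethanol-fixed and stained with 1% methylene blue. CC50, the concentration inhibiting cell growth by 50%, was determined visually.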

Data set [4] is described as follows: Selectivity index, ratio of CC50 for african green monkey Vero cells to EC50 for YFV 17D. The procedure, abridged: (§1)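 Vero-B cells (ATCC CCL-81), grown in MEM with 10% FCS, seeded at 2 x 10⁴ cells/well in 2% FCS medium and left to adhere overnight. Infected with 100 CCID₅₀ of YFV-17D vaccine strain (one passage in Vero-B), then serial compound dilutions added. After one week, fixed with ethanol and stained with methylene blue. EC₅₀ for CPE inhibition and CC₅₀ from uninfected parallel cultures, both read visually.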

Another data set deals with Yellow fever virus. The data set is described as follows: Antiviral activity against YFV 17D infected in african green monkey Vero cells assessed as inhibition of virus-induced cytopathic effect after 1 week. Format: functional, cell-based. Particulars: 168 h. The gist of the method:
as §1
A general note: Protection from cytopathic effect is a common read-out in antiviral testing.

The next data set relates to dengue virus type 2. In words: Antiviral activity against DENV serotype 2 NGC infected in mosquito C6/36 cells assessed as inhibition of virus-induced cytopathic effect after 1 week. Particulars: C6/36, 168 h. Format: functional, organism-based.

`O=c1ccn([C@@H]2O[C@H](COC(c3ccccc3)(c3ccccc3)c3ccccc3)[C@@H](OC(c3ccccc3)(c3ccccc3)c3ccccc3)[C@H]2O)c(=O)[nH]1`: the entries for the “Ratio CC50/EC50” value in data set [1] and in data set [4] were over 5 and over 85, respectively. For the same compound, the CC50 (as a rule, the concentration that lowers cell viability or growth by half) at 168 h was over 10 µM in data set [2] and over 85 µM in data set [3]. Also, the concentration giving a half-maximal response (EC50) (commonly the concentration giving half of the maximal effect) in the data set with Yellow fever virus is 1000 nM; in the data set on dengue virus type 2, 1.75 µM.

Take `O=c1[nH]c(=O)n([C@@H]2O[C@H](COC(c3ccccc3)(c3ccccc3)c3ccccc3)[C@@H](O)[C@H]2OC(c2ccccc2)(c2ccccc2)c2ccccc2)cc1Cl`: the “Ratio CC50/EC50” value in data set [1] was 1.75; in data set [4], over 90. Moreover, the 50% cytotoxic concentration (CC50) at 168 h is 30 µM in data set [2] and over 70 µM in data set [3]. Also, the EC50 stood at 750 nM with Yellow fever virus and 17 µM in the data set with dengue virus type 2.

As for `O=c1[nH]cnc2c1ncn2[C@@H]1O[C@H](COC(c2ccccc2)(c2ccccc2)c2ccccc2)[C@@H](O)[C@H]1OC(c1ccccc1)(c1ccccc1)c1ccccc1`, the results for the CC50 at 168 h in data set [2] and in data set [3] were 6 µM and 10 µM, respectively.

For the compound `O=c1ccn([C@@H]2O[C@H](COC(c3ccccc3)(c3ccccc3)c3ccccc3)[C@@H](O)[C@H]2O)c(=O)[nH]1`, the entries for the “Ratio CC50/EC50” value in data set [1] and in data set [4] were 1.67 and 4.5, respectively. For the same compound, the CC50 at 168 h in data set [2] turned out to be 10 µM; in data set [3], 18 µM. The EC50 in the data set on Yellow fever virus was found to be 4000 nM; in the data set on dengue virus type 2, 6 µM.

Turning to `Cc1cn([C@H]2C[C@H](OC(c3ccccc3)(c3ccccc3)c3ccccc3)[C@@H](CO)O2)c(=O)[nH]c1=O`, the CC50 at 168 h is 10 µM in data set [2] and 18 µM in data set [3]. Besides, the “Ratio CC50/EC50” value in data set [4] stood at 1.8. For the same compound, the half-maximal effective concentration (EC50) in the data set on Yellow fever virus turned out to be 10000 nM.

In the case of `O=c1ccn([C@H]2C[C@H](OC(c3ccccc3)(c3ccccc3)c3ccccc3)[C@@H](CO)O2)c(=O)[nH]1`, the results for the CC50 at 168 h in data set [2] and in data set [3] were 5 µM and 4 µM, respectively. For the same compound, in data set [4], the “Ratio CC50/EC50” value came out at 2.7. Moreover, in the data set on Yellow fever virus, the EC50 stood at 1500 nM.

As to `O=c1[nH]cnc2c1ncn2[C@@H]1O[C@H](COC(c2ccccc2)(c2ccccc2)c2ccccc2)[C@@H](OC(c2ccccc2)(c2ccccc2)c2ccccc2)[C@H]1O`, the “Ratio CC50/EC50” value is reported as 6.6 in data set [1] and over 40 in data set [4]. The CC50 at 168 h in data set [2] and in data set [3] was 10 µM each time. Also, the EC50 in the data set on Yellow fever virus is under 400 nM; in the data set with dengue virus type 2 it was 1.5 µM.

On to `Oc1ncnc2c1ncn2[C@@H]1O[C@H](COC(c2ccccc2)(c2ccccc2)c2ccccc2)[C@@H](O)[C@H]1O`, for which the CC50 at 168 h in data set [2] and in data set [3] was 30 µM throughout.

In the case of `O=c1ccn([C@@H]2O[C@H](CO)[C@@H](OC(c3ccccc3)(c3ccccc3)c3ccccc3)[C@H]2O)c(=O)[nH]1`, the CC50 at 168 h in data set [2] and in data set [3] was 18 µM throughout. Further, in data set [4], the “Ratio CC50/EC50” value is 1.8. In addition, the EC50 in the data set on Yellow fever virus was 10000 nM.

Turning to `O=c1[nH]c(=O)n([C@@H]2O[C@H](COC(c3ccccc3)(c3ccccc3)c3ccccc3)[C@@H](OC(c3ccccc3)(c3ccccc3)c3ccccc3)[C@H]2O)cc1Cl`, the half-maximal cytotoxic concentration (CC50) at 168 h in data set [2] was 1 µM; in data set [3], 2 µM. For the same compound, the “Ratio CC50/EC50” value in data set [4] is given as 2.9. Further, the EC50 in the data set with Yellow fever virus was determined as 700 nM.

On to `O=c1ccn([C@@H]2O[C@H](COC(c3ccccc3)(c3ccccc3)c3ccccc3)[C@@H](O)[C@H]2OC(c2ccccc2)(c2ccccc2)c2ccccc2)c(=O)[nH]1`, for which the “Ratio CC50/EC50” value in data set [1] is given as over 3; in data set [4], over 80. Also, the CC50 at 168 h in data set [2] and in data set [3] was over 100 µM each time. The values for the EC50 in the data set with Yellow fever virus and in the data set on dengue virus type 2 were 1200 nM and 30 µM, respectively.

In the case of `O=c1ccn([C@@H]2O[C@H](CO)[C@@H](O)[C@H]2OC(c2ccccc2)(c2ccccc2)c2ccccc2)c(=O)[nH]1`, the CC50 at 168 h worked out at 40 µM in data set [2] and 35 µM in data set [3]. The “Ratio CC50/EC50” value in data set [4] turned out to be 1.4. In addition, the EC50 in the data set with Yellow fever virus turned out to be 25000 nM.

As to `Cc1cn([C@H]2C[C@H](OC(c3ccccc3)(c3ccccc3)c3ccccc3)[C@@H](COC(c3ccccc3)(c3ccccc3)c3ccccc3)O2)c(=O)[nH]c1=O`, the figures for the CC50 at 168 h in data set [2] and in data set [3] were 35 µM and 70 µM, respectively. Further, the “Ratio CC50/EC50” value in data set [4] is on record as 7. Moreover, the EC50 with Yellow fever virus was 10000 nM.

Turning to `O=c1[nH]c(=O)n([C@@H]2O[C@H](CO)[C@@H](O)[C@H]2OC(c2ccccc2)(c2ccccc2)c2ccccc2)cc1Cl`, the CC50 at 168 h in data set [2] and in data set [3] was 30 µM in each case. Besides, the “Ratio CC50/EC50” value in data set [4] stood at 2. Besides, the EC50 in the data set with Yellow fever virus was 15000 nM.

Regarding `O=c1[nH]c(=O)n([C@@H]2O[C@H](COC(c3ccccc3)(c3ccccc3)c3ccccc3)[C@@H](O)[C@H]2O)cc1Cl`, the CC50 at 168 h in data set [2] and in data set [3] was 5 µM throughout. The “Ratio CC50/EC50” value in data set [4] came to 2.5. Also, the EC50 with Yellow fever virus stood at 2000 nM.

`O=c1ccn([C@H]2C[C@H](OC(c3ccccc3)(c3ccccc3)c3ccccc3)[C@@H](COC(c3ccccc3)(c3ccccc3)c3ccccc3)O2)c(=O)[nH]1`: the “Ratio CC50/EC50” value in data set [1] is over 17; in data set [4], over 70. Further, the CC50 at 168 h in data set [2] and in data set [3] was over 65 µM throughout. Moreover, the EC50 in the data set on Yellow fever virus is 900 nM; in the data set with dengue virus type 2 it was 3.7 µM.

Turning to `O=c1ccn([C@H]2C[C@H](O)[C@@H](COC(c3ccccc3)(c3ccccc3)c3ccccc3)O2)c(=O)[nH]1`, the CC50 at 168 h in data set [2] came out at 8 µM; in data set [3], 5 µM. Further, the “Ratio CC50/EC50” value in data set [4] turned out to be 1.7. In the data set with Yellow fever virus, the EC50 came to 3000 nM.

For `Cc1cn([C@H]2C[C@H](O)[C@@H](COC(c3ccccc3)(c3ccccc3)c3ccccc3)O2)c(=O)[nH]c1=O`, the CC50 at 168 h came to 4 µM in data set [2] and 8 µM in data set [3].
